The text below walks through data of ChEMBL document CHEMBL1123026, “Preparation and antiarthritic and analgesic activity of 4,5-diaryl-2-(substituted thio)-1H-imidazoles and their sulfoxides and sulfones” (1985).

Some results are limits rather than exact numbers.

What all share (type): functional
Assay [1] concerns Rattus norvegicus. Put plainly: Decrease in rat paw volume was evaluated at dose 100 mg/kg. Put shortly:
(§1)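 Male Lewis rats (130-150 g) got 0.1 mL adjuvant (heat-killed Mycobacterium butyricum, 5 mg/mL in mineral oil) subplantar in the right hind paw and were left 2 weeks. Groups of 10 matched for severity were dosed orally by gavage (PVA-acacia vehicle, 10 mL/kg) for 7 days. Uninjected left hind paw volume was read the next day. % decrease = (arthritic control − treated)/(arthritic − nonarthritic control) × 100; Student's t-test.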

Assay [2] relates to Mus musculus. Put plainly: Effective dose determined by mouse phenyl-p-benzoquinone writhing (PQW) assay after peroral administration. The following applies: po. The method, boiled down:
(§2)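 Fasted (17-21 h) female white mice, 5-20 per double-blind test, dosed orally with compound suspended in 1% methylcellulose. 0.20 mL aqueous 0.01% phenyl-p-benzoquinone given i.p. 6 min before a 10-min observation for stretching/writhing. ED50 (dose protecting 50% of mice) calculated by the moving-average method.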
A general note: An intraperitoneal irritant provokes the stretching counted in writhing tests.

Assay [3] relates to Rattus norvegicus. Put plainly: Decrease in paw volume was evaluated at dose 30 mg/kg. Put shortly:
as §1

In assay [4] the test system is Mus musculus. Put plainly: Effective dose by mouse phenyl-p-benzoquinone writhing (PQW)assay after peroral administration; activity value ranges from (2.5 - 8.9). The following applies: po. Put shortly: as §2
For assay [5], the system named is Rattus norvegicus. Put plainly: Effective dose determined against rat adjuvant arthritis after peroral administration. The following applies: po. Put shortly: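 Male Lewis rats (130-150 g) given 0.1 mL Mycobacterium butyricum adjuvant (5 mg/mL in mineral oil) s.c. into the right hind paw; arthritis developed for 2 weeks. Groups of 10 matched for severity were dosed orally by gavage in PVA-acacia vehicle (10 mL/kg) for 7 days. Uninjected left paw volume was measured the day after the last dose. Percent decrease was calculated vs arthritic and nonarthritic controls. ED50 was read from a visually fitted semilog dose-response line.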

Assay [6] concerns Mus musculus. The assay is described as follows: Effective dose by mouse phenyl-p-benzoquinone writhing (PQW)assay after peroral administration; activity value ranges from (0.09 - 0.86). The following applies: po.
Assay [7] has as its system Rattus norvegicus. The assay is described as follows: Decrease in paw volume was evaluated at dose 9 mg/kg. The method, boiled down: as §1
Assay [8] concerns Rattus norvegicus. The assay is described as follows: Decrease in paw volume was evaluated at dose 1 mg/kg. Put shortly: as §1
For assay [9], the system named is Mus musculus. Put plainly: Effective dose by mouse phenyl-p-benzoquinone writhing (PQW)assay after peroral administration; activity value ranges from (20.0-81.0). The following applies: po. Put shortly:
as §2

Assay [10] relates to Mus musculus. The assay is described as follows: Effective dose by mouse phenyl-p-benzoquinone writhing (PQW)assay after peroral administration; activity value ranges from (15.0-77.0). The following applies: po. The method, boiled down:
as §2

The test system of assay [11] is Rattus norvegicus. The assay is described as follows: Decrease in paw volume by the effect of compound at a dose of 75 mg/kg. Put shortly:
as §1

The subject of assay [12] is Mus musculus. Put plainly: Effective dose by mouse phenyl-p-benzoquinone writhing (PQW)assay after peroral administration; activity value ranges from (0.37-1.52). The following applies: po.
Assay [13] relates to Mus musculus. Put plainly: Effective dose by mouse phenyl-p-benzoquinone writhing (PQW)assay after peroral administration; highest dose was tested. The following applies: po. The method, boiled down: as §2
The subject of assay [14] is Rattus norvegicus. Put plainly: Decrease in paw volume by the effect of compound at a dose of 80 mg/kg. The method, boiled down:
as §1

Assay [15] has as its system Mus musculus. The assay is described as follows: Effective dose by mouse phenyl-p-benzoquinone writhing (PQW)assay after peroral administration; activity value ranges from (4.8-25.4). The following applies: po. The method, boiled down: as §2
Assay [16] concerns Mus musculus. Put plainly: Effective dose by mouse phenyl-p-benzoquinone writhing (PQW)assay after peroral administration; activity value ranges from (10.9-40.0). The following applies: po. Put shortly:
as §2

Assay [17] concerns Rattus norvegicus. Put plainly: Decrease in paw volume by the effect of compound at a dose of 30 mg/kg. Put shortly: as §1
Assay [18] deals with Rattus norvegicus. The assay is described as follows: Decrease in paw volume was evaluated at dose 50 mg/kg. Put shortly: as §1
Assay [19] deals with Mus musculus. Put plainly: Effective dose by mouse phenyl-p-benzoquinone writhing (PQW)assay after peroral administration; activity value ranges from (4.6 - 21.7). The following applies: po. The method, boiled down:
as §2

For assay [20], the system named is Mus musculus. Put plainly: Effective dose by mouse phenyl-p-benzoquinone writhing (PQW)assay after peroral administration; activity value ranges from (28.6-55.9). The following applies: po. Put shortly:
as §2

Assay [21] concerns Mus musculus. The assay is described as follows: Effective dose by mouse phenyl-p-benzoquinone writhing (PQW)assay after peroral administration; 3.1-14.0. The following applies: po.
The subject of assay [22] is Mus musculus. The assay is described as follows: Effective dose by mouse phenyl-p-benzoquinone writhing (PQW)assay after peroral administration; activity value ranges from (18.6-69.6). The following applies: po. The method, boiled down:
as §2

Assay [23] has as its system Mus musculus. The assay is described as follows: Effective dose by mouse phenyl-p-benzoquinone writhing (PQW)assay after peroral administration; activity value ranges from (8.8-36.8). The following applies: po. Put shortly:
as §2

By ED50 is commonly meant the dose that gives a 50% effect, or the effect in half of the subjects. Turning to `CSc1nc(-c2ccccc2)c(-c2ccccc2)[nH]1`, in the assay on Rattus norvegicus [1], the Decrease is listed as 20%. The 50% effective dose (ED50) in the assay on Mus musculus [2] was above 100 mg/kg.
In turn, `COc1ccc(-c2nc(SC(C)C)[nH]c2-c2ccc(OC)cc2)cc1` showed a Decrease in the assay with Rattus norvegicus [3] of 38%.
With `[O-][S+](c1nc(-c2ccccc2)c(-c2ccccc2)[nH]1)C(F)(F)C(F)F` (configuration not stated), the ED50 in the assay on Mus musculus [4] was found to be 4.7 mg/kg.
Turning to `COc1ccc(-c2[nH]c(S(=O)(=O)C(F)(F)C(F)F)nc2-c2ccc(F)cc2)cc1`, the figures for the 50% effective dose (ED50) in the assay with Rattus norvegicus [5] and with Mus musculus [6] were 1.7 mg/kg and 0.28 mg/kg, respectively.
As for `CSc1nc(-c2ccc(C(F)(F)F)cc2)c(-c2ccc(C(F)(F)F)cc2)[nH]1`, in the assay with Rattus norvegicus [7], the Decrease was 29%. In addition, in the assay with Mus musculus [2], the ED50 was above 130 mg/kg.
In the assay with Rattus norvegicus [8], `FC(F)C(F)(F)Sc1nc(-c2ccc(Cl)cc2)c(-c2ccc(C(F)(F)F)cc2)[nH]1` had a Decrease of 35%. The ED50 in the assay with Mus musculus [2] is above 130 mg/kg.
`CSc1nc(-c2ccc(C(F)(F)F)cc2)c(-c2ccccc2)[nH]1` came in with a Decrease in the assay on Rattus norvegicus [7] of 41%. This molecule also showed an ED50 in the assay on Mus musculus [2] above 130 mg/kg.
`[O-][S+](c1nc(-c2ccc(F)cc2)c(-c2ccc(F)cc2)[nH]1)C(F)(F)F` (configuration not stated): the values for the ED50 in the assay on Rattus norvegicus [5] and in the assay with Mus musculus [9] were 0.06 mg/kg and 40 mg/kg, respectively.
In the assay with Rattus norvegicus [8], `FC(F)(F)Sc1nc(-c2ccccc2)c(-c2ccccc2)[nH]1` came in with a Decrease of 27%. Further, the ED50 with Mus musculus [2] is above 130 mg/kg.
With `COc1ccc(-c2nc([S+]([O-])CSC)[nH]c2-c2ccc(OC)cc2)cc1` (configuration not stated), the ED50 came out at 28 mg/kg in the assay with Rattus norvegicus [5] and 34 mg/kg in the assay with Mus musculus [10].
In turn, `CS(=O)(=O)c1nc(-c2cccc(F)c2)c(-c2ccccc2)[nH]1` had an ED50 in the assay on Mus musculus [2] above 130 mg/kg. In addition, the Decrease in the assay on Rattus norvegicus [11] is on record as 32%.
In the assay on Mus musculus [12], `O=S(=O)(c1nc(-c2ccccc2)c(-c2ccccc2)[nH]1)C(F)(F)F` displayed a median effective dose (ED50) of 0.75 mg/kg.
On to `FC(F)C(F)(F)Sc1nc(-c2ccccc2)c(-c2ccccc2)[nH]1`, for which the ED50 with Rattus norvegicus [5] was determined as 1.2 mg/kg; in the assay on Mus musculus [13] it was 81 mg/kg.
Consider `COc1ccc(-c2nc(S(=O)(=O)CS(C)(=O)=O)[nH]c2-c2ccc(OC)cc2)cc1`, for which, in the assay on Rattus norvegicus [14], the Decrease stood at 43%. The molecule further had an ED50 with Mus musculus [2] above 130 mg/kg.
With `O=S(=O)(c1nc(-c2ccc(Cl)cc2)c(-c2ccc(Cl)cc2)[nH]1)C(F)(F)C(F)F`, the ED50 in the assay with Mus musculus [15] came to 11 mg/kg; with Rattus norvegicus [5], 0.18 mg/kg.
Consider `C[S+]([O-])c1nc(-c2cccc(Cl)c2)c(-c2ccccc2)[nH]1` (configuration not stated), for which the ED50 in the assay on Mus musculus [2] is above 130 mg/kg. In addition, the Decrease with Rattus norvegicus [11] is listed as 77%.
As to `CS(=O)(=O)c1nc(-c2ccc(F)cc2)c(-c2ccccc2)[nH]1`, the figures for the ED50 with Rattus norvegicus [5] and in the assay on Mus musculus [13] were above 9 mg/kg and 135 mg/kg, respectively.
Regarding `COc1ccc(-c2nc([S+]([O-])CC(C)=O)[nH]c2-c2ccc(OC)cc2)cc1` (configuration not stated), the ED50 with Rattus norvegicus [5] was 35 mg/kg; in the assay on Mus musculus [13], 135 mg/kg.
In the assay with Mus musculus [16], `O=S(=O)(c1nc(-c2cccc(Cl)c2)c(-c2cccc(Cl)c2)[nH]1)C(F)(F)C(F)F` showed an ED50 of 20.9 mg/kg.
With `COc1ccc(-c2nc([S+]([O-])C(C)C)[nH]c2-c2ccc(OC)cc2)cc1` (configuration not stated), the Decrease in the assay with Rattus norvegicus [17] amounted to 36%. The molecule further had an ED50 in the assay on Mus musculus [2] above 130 mg/kg.
As to `COc1ccc(-c2nc(SCSC)[nH]c2-c2ccc(OC)cc2)cc1`, the Decrease with Rattus norvegicus [3] was 46%. The molecule further came in with an ED50 with Mus musculus [2] above 130 mg/kg.
Consider `CSc1nc(-c2cccc(Cl)c2)c(-c2ccccc2)[nH]1`, for which the Decrease in the assay with Rattus norvegicus [18] is on record as 43%. This molecule also came in with an ED50 with Mus musculus [2] above 130 mg/kg.
Turning to `CCS(=O)(=O)c1nc(-c2ccc(OC)cc2)c(-c2ccc(OC)cc2)[nH]1`, the ED50 with Mus musculus [19] was 10 mg/kg; in the assay with Rattus norvegicus [5], 6 mg/kg.
In the assay on Mus musculus [20], `O=S(=O)(c1nc(-c2ccc(C(F)(F)F)cc2)c(-c2ccccc2)[nH]1)C(F)(F)C(F)F` yielded an ED50 of 40 mg/kg.
In turn, `O=S(=O)(c1nc(-c2ccccc2)c(-c2ccccc2)[nH]1)C(F)(F)C(F)Br` (configuration not stated) gave an ED50 in the assay with Mus musculus [21] of 6.6 mg/kg.
In the assay with Mus musculus [22], `CC[S+]([O-])c1nc(-c2ccc(OC)cc2)c(-c2ccc(OC)cc2)[nH]1` (configuration not stated) showed an ED50 of 36 mg/kg.
With `O=S(=O)(c1nc(-c2ccc(F)cc2)c(-c2ccc(C(F)(F)F)cc2)[nH]1)C(F)(F)C(F)F`, the ED50 with Rattus norvegicus [5] is above 1 mg/kg; in the assay with Mus musculus [23] it was 18 mg/kg.
